Source: ChEMBL document CHEMBL4184121, “Semisynthesis, cytotoxicity, antimalarial evaluation and structure-activity relationship of two series of triterpene derivatives” (Bioorg Med Chem Lett, 2018)
The source made the active and inactive calls. The calls are words filed in the database; no cut-off is given here.

Legend:
[1] = Cytotoxicity against African green monkey Vero cells after 72 hrs by MTT assay; type: cell-based; conditions: chlorocebus sabaeus
In short: (§1)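 VERO (ATCC CCL-81) and HepG2 (ATCC HB-8065) cells were exposed for 24, 48 or 72 h to an […] dilution series from 400 to 1.56 μM. CC50 was taken from the concentration–response curve. Triplicates, with at least three independent cultures (n = 3).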

Plasmodium falciparum [2] = test: Antiplasmodial activity against chloroquine-resistant Plasmodium falciparum W2 infected in human erythrocytes; type: functional, organism-based
In short: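 P. falciparum W2 grown in fresh human O+ erythrocytes at 2% hematocrit in complete medium, 37 °C. Compounds tested over a 100–3.12 µM dilution series. IC50 estimated from the dose-response curve relative to drug-free control wells (100% parasite viability). Artemisinin run in parallel as control. Triplicates, at least three independent cultures (n = 3).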

Plasmodium falciparum [3] = test: Antiplasmodial activity against chloroquine-sensitive Plasmodium falciparum 3D7; type: functional, organism-based
Plasmodium falciparum [4] = test: Antiplasmodial activity against synchronous culture of chloroquine-resistant Plasmodium falciparum W2 ring stage parasite infected in human erythrocytes assessed as delayed appearance of trophozoites at 100 uM after 24 to 72 hrs by Wright's eosin methylene blue staining based microscopic analysis; type: functional, organism-based
In short: (§2)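 Stage-specificity test on W2 parasites in human erythrocytes, started at 2% parasitaemia. Parasites cultured at 2% hematocrit in complete medium at 37 °C.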

[5] = Resistance index, ratio of IC50 for chloroquine-resistant Plasmodium falciparum W2 infected in human erythrocytes to IC50 for chloroquine-sensitive Plasmodium falciparum 3D7; type: functional
Plasmodium falciparum [6] = test: Antiplasmodial activity against Plasmodium falciparum assessed as combination index in presence of artemisinin; type: functional
In short: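 Chloroquine-resistant P. falciparum W2 was grown in fresh human O+ erythrocytes at 2% hematocrit in complete medium at 37 °C. Artemisinin was co-tested with the triterpene using the one-point Chou–Talalay method, at a minimum of one combination ratio. CI is the sum of the two FICs: ≤1 synergy, 1–2 additivity, >2 antagonism. Triplicates, n = 3 independent cultures.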

Plasmodium falciparum [7] = test: Antiplasmodial activity against Plasmodium falciparum assessed as potentiation of artemisinin-induced antimalarial activity by measuring dose reduction index relative to artemisinin alone; type: functional
Subtilisin Carlsberg = molecular target: T1, Subtilisin Carlsberg (Bacillus licheniformis, UniProt P00780); test: Inhibition of Bacillus licheniformis subtilisin A by green-fluorescent BODIPY FL dye based fluorescence assay
T1 sequence (P00780 whole entry): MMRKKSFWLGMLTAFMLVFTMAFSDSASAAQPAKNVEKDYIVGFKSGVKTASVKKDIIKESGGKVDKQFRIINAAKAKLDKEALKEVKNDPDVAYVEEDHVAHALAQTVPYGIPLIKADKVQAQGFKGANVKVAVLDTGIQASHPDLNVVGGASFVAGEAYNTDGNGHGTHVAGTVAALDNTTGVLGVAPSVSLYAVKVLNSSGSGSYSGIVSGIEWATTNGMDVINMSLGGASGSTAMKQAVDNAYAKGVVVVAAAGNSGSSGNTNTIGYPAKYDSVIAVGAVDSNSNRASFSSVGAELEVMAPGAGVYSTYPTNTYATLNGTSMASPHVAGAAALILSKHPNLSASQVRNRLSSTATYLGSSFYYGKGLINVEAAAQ
In short: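 Purified B. licheniformis subtilisin A tested with a commercial fluorescent peptidase/protease kit, following the kit protocol. Test compound ranged from 5 to 0.01 mM. Fluorescence plotted against log inhibitor concentration.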

[8] = Cytotoxicity against human HepG2 cells after 72 hrs by MTT assay; type: cell-based; in short: as §1
Plasmodium falciparum [9] = test: Antiplasmodial activity against synchronous culture of chloroquine-resistant Plasmodium falciparum W2 ring stage parasite infected in human erythrocytes assessed as parasite cell death at 100 uM up to 72 hrs by Wright's eosin methylene blue staining based microscopic analysis; type: functional, organism-based; in short: as §2
Plasmodium falciparum [10] = test: Antiplasmodial activity against synchronous culture of chloroquine-resistant Plasmodium falciparum W2 ring stage parasite infected in human erythrocytes assessed as accumulation of ring forms at 100 uM after 24 to 72 hrs by Wright's eosin methylene blue staining based microscopic analysis; type: functional, organism-based; in short: as §2
[11] = Selectivity index, ratio of CC50 for human HepG2 cells to IC50 for chloroquine-resistant Plasmodium falciparum W2; type: toxicity; conditions: read-out: Ratio CC50/IC50
In short: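 SI = HepG2 CC50 / W2 IC50. CC50 came from HepG2 growth inhibition over a 400–1.56 µM dilution series, read at 24, 48 and 72 h. IC50 came from the W2 erythrocyte assay (100–3.12 µM range). Triplicates, at least three independent cultures.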

Plasmodium falciparum [12] = test: Antiplasmodial activity against synchronous culture of chloroquine-resistant Plasmodium falciparum W2 ring stage parasite infected in human erythrocytes assessed as reduction in parasitaemia at 100 uM after 24 to 72 hrs by Wright's eosin methylene blue staining based microscopic analysis; type: functional, organism-based; in short: as §2

For `C=C(C)[C@@H]1CC[C@]2(C(=O)O)CC[C@]3(C)[C@H](CC[C@@H]4[C@@]5(C)CC[C@H](OC(=O)CCC)C(C)(C)[C@@H]5CC[C@]43C)[C@@H]12`, the CC50 at 72 h [1] was > 400 µM, the IC50 (Plasmodium falciparum [2]) was 3.4 µM and the IC50 (Plasmodium falciparum [3]) was 5 µM. For the same compound, the Activity (Plasmodium falciparum [4]) was “Active”, the “Ratio IC50” value [5] was 0.68 and the CI (Plasmodium falciparum [6]) was 1.34. For the same compound, the Activity_index (Plasmodium falciparum [7]) was 4, the IC50 (Subtilisin Carlsberg) was 93 µM and the CC50 at 72 h [8] was > 400 µM. For the same compound, the Activity (Plasmodium falciparum [9]) was “Active”, the Activity (Plasmodium falciparum [10]) was “Active” and the selectivity ratio [11] was > 117. For the same compound, the Activity (Plasmodium falciparum [12]) was “Active”.
